Reference: ChEMBL document CHEMBL5247673, “Discovery of Small Molecules Targeting the Frameshifting Element RNA in SARS-CoV-2 Viral Genome” (ACS Med Chem Lett, 2023)
The source made the active and inactive calls. No cut-off for these calls is given here.

Key:
[1] = test system: Severe acute respiratory syndrome coronavirus 2; experiment: Binding affinity to 5'-CY5-labelled SARS-CoV-2 frameshift element RNA by SPR analysis
How it was run: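 Single-concentration SPR at 100 μM compound over immobilized FSE RNA, with the lead compound as positive control.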

[2] = test system: Severe acute respiratory syndrome coronavirus 2; experiment: Binding affinity to 5'-CY5-labelled SARS-CoV-2 frameshift element RNA by MST analysis
How it was run: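 Single-concentration MST screen against 5′-Cy5-labelled FSE RNA at 100 μM compound. A hit required an MST shift greater than 3SD of the DMSO signal, with the lead compound as positive control.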

[3] = test system: Severe acute respiratory syndrome coronavirus 2; experiment: Binding affinity to 5'-CY5-labelled SARS-CoV-2 frameshift element RNA at 50 uM by MST analysis
[4] = test system: Severe acute respiratory syndrome coronavirus 2; experiment: Binding affinity to SARS-CoV-2 frameshift element RNA at 150 uM by water ligand observed gradient spectroscopic analysis
How it was run: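 WaterLOGSY NMR of 150 μM compound, alone and with 5 μM unlabelled FSE RNA. N-methyl-L-valine served as internal non-binding control, and a phase inversion of ligand peaks was read as binding.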

Reticulocyte [5] = experiment: Binding affinity to wild-type SARS-CoV-2 frameshift element RNA pseudoknot sequence transfected with Renilla/Firefly luciferase in rabbit reticulocyte lysate assessed as frameshifting by measuring ratio of renilla/firefly luminescence by dual-luciferase reporter assay; format: subcellular; conditions: Severe acute respiratory syndrome coronavirus 2
How it was run: (§1)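 In vitro frameshifting reporter with the SARS-CoV-2 or RSV pseudoknot placed between Renilla (0 frame) and firefly (−1 frame) luciferases. Frameshifting was the luminescence ratio. Frameshifting and translation were normalized to WT plus DMSO. Controls were a 5′ stop codon, a 3′ stop codon and a same-frame construct. Data are mean ± SD, n = 3.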

Reticulocyte [6] = experiment: Binding affinity to wild-type Rous sarcoma virus frameshift element RNA pseudoknot sequence transfected with Renilla/Firefly luciferase in rabbit reticulocyte lysate assessed as frameshifting by measuring ratio of renilla/firefly luminescence by dual-luciferase reporter assay; format: subcellular; how it was run: as §1
[7] = Binding affinity to 5'-biotin-labelled SARS-CoV-2 frameshift element RNA assessed as dissociation constant by SPR analysis; design: species or system Severe acute respiratory syndrome coronavirus 2
How it was run: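 5′-Biotin FSE RNA was captured on a streptavidin-coated SPR surface. Compound was injected at 15.6–1000 μM, and KD came from steady-state fitting to a 1:1 Langmuir model. Stoichiometry was estimated from Rmax and the molecular ratio.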

Reticulocyte [8] = experiment: Binding affinity to wild-type Rous sarcoma virus frameshift element RNA pseudoknot sequence transfected with Renilla/Firefly luciferase in rabbit reticulocyte lysate assessed as translation by measuring ratio of renilla luminescence by dual-luciferase reporter assay; format: subcellular; how it was run: as §1
Reticulocyte [9] = experiment: Binding affinity to wild-type SARS-CoV-2 frameshift element RNA pseudoknot sequence transfected with Renilla/Firefly luciferase in rabbit reticulocyte lysate assessed as translation by measuring ratio of renilla luminescence by dual-luciferase reporter assay; format: subcellular; conditions: Severe acute respiratory syndrome coronavirus 2; how it was run: as §1
[10] = Cytotoxicity against human MCF7 cells assessed as cell viability at 50 uM measured after 48 hrs by Cell-titer Glo luminescent assay relative to control; format: toxicity, cell-based; conditions: read-out: Activity
How it was run: (§2)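 MCF-7 cell viability after 48 h compound exposure.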

[11] = test system: Severe acute respiratory syndrome coronavirus 2; experiment: Binding affinity to SARS-CoV-2 frameshift element RNA assessed as thermal stability by measuring change in melting temperature of RNA by circular dichroism analysis
How it was run: (§3)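 FSE RNA thermal melt with compound at 150 or 500 μM. Tm was taken from first-derivative melting curves and reported as ΔTm.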

Reticulocyte [12] = experiment: Binding affinity to wild-type Rous sarcoma virus frameshift element RNA pseudoknot sequence transfected with Renilla/Firefly luciferase in rabbit reticulocyte lysate assessed as inhibition of translation by dual-luciferase reporter assay relative to control; format: subcellular; conditions: concentration not given here; how it was run: as §1
Reticulocyte [13] = experiment: Binding affinity to wild-type Rous sarcoma virus frameshift element RNA pseudoknot sequence transfected with Renilla/Firefly luciferase in rabbit reticulocyte lysate assessed as reduction in frameshifting by dual-luciferase reporter assay relative to control; format: subcellular; design: scale not given: the % may be the effect or the level left; how it was run: as §1
MCF7 [14] = experiment: Cytotoxicity against human MCF7 cells assessed as reduction in cell viability upto 100 uM measured after 48 hrs by Cell-titer Glo luminescent assay; format: toxicity, cell-based; conditions: mcf7, 48 h; how it was run: as §2
Reticulocyte [15] = experiment: Binding affinity to wild-type SARS-CoV-2 frameshift element RNA pseudoknot sequence transfected with Renilla/Firefly luciferase in rabbit reticulocyte lysate assessed as reduction in frameshifting by dual-luciferase reporter assay relative to control; format: subcellular; design: scale not given: the % may be the effect or the level left; conditions: Severe acute respiratory syndrome coronavirus 2; how it was run: as §1
[16] = test system: Severe acute respiratory syndrome coronavirus 2; experiment: Binding affinity to 5'-Cy5-labelled SARS-CoV-2 frameshift element RNA at 10 uM by microarray-based fluorescence analysis
[17] = Binding affinity to 5'-CY5-labelled SARS-CoV-2 frameshift element RNA assessed as dissociation constant by MST analysis; design: species or system Severe acute respiratory syndrome coronavirus 2
How it was run: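 MST titration of the compound (4.9–500 μM) into 5′-Cy5-labelled FSE RNA. KD was fitted from T-jump values.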

[18] = test system: Severe acute respiratory syndrome coronavirus 2; experiment: Binding affinity to SARS-CoV-2 frameshift element RNA assessed as thermal stability by measuring change in melting temperature of RNA at 150 uM by circular dichroism analysis; how it was run: as §3
[19] = test system: Severe acute respiratory syndrome coronavirus 2; experiment: Binding affinity to SARS-CoV-2 frameshift element RNA assessed as thermal stability by measuring change in melting temperature of RNA at 500 uM by circular dichroism analysis; how it was run: as §3
MCF7 [20] = experiment: Inhibition of programmed -1 ribosomal frameshifting in human MCF7 cells harboring pCherryGFP-Inframe-noFSE plasmid assessed as inhibition of GFP expression incubated for 30 mins by fluorescence microscopic analysis; format: functional, cell-based
How it was run: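 MCF-7 cells were treated with compound at various concentrations and transfected with an mCherry–FSE–GFP reporter: WT, a stop-codon negative control, or an in-frame no-FSE plasmid. GFP expression was the read-out, compared with a DMSO (0 μM) control. Data are mean ± SD of three independent experiments.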

Row | Structure (SMILES) | Activity [1] | Activity [2] | also measured
1 | COc1ccc(-c2nc(NCCN3CCOCC3)c3ccc(OC)cc3n2)cc1 | Active | Active | 
2 | COc1ccc(-c2nc(NCCN3CCOCC3)c3cc(OC)c(OC)cc3n2)cc1 | Active | Active | 
3 | COc1ccc(-c2nc(NCCS(=O)(=O)N3CCOCC3)c3ccccc3n2)cc1 | Active | inactive | 
4 | COc1ccccc1-c1nc(NCCN2CCOCC2)c2ccccc2n1 | Active | inactive | 
5 | COc1ccc(-c2nc(NCCN3CCOCC3)c3ccc(-c4ccc(S(N)(=O)=O)cc4)cc3n2)cc1 | inactive | inactive | 
6 | COc1cccc(-c2nc(NCCN3CCOCC3)c3ccccc3n2)c1 | inactive | inactive | 
7 | CCN(CCN1CCOCC1)c1nc(-c2ccc(OC)cc2)nc2ccccc12 | Active | inactive | 
8 | COc1ccc(-c2nc(NCCN3CCOCC3)c3cc(-c4cn[nH]c4)ccc3n2)cc1 | Active | inactive | 
9 | FC(F)(F)c1ccc(-c2nc(NCCN3CCOCC3)c3ccccc3n2)cc1 | Active | inactive | 
10 | COc1ccc(-c2nc(NCCN3CCOCC3)c3ccc([N+](=O)[O-])cc3n2)cc1 | inactive | inactive | 
11 | COc1ccc(-c2nc(NCCN3CCOCC3)c3cc(C(F)(F)F)ccc3n2)cc1 | inactive | Active | 
12 | COc1ccc(-c2nc(NCCN3CCOCC3)c3cc([N+](=O)[O-])ccc3n2)cc1 | inactive | inactive | 
13 | CC#CCOc1ccc(-c2nc(NCCN3CCOCC3)c3ccccc3n2)cc1 | inactive | inactive | 
14 | COc1ccc(-c2nc(NCCCN3CCC(N4CCCCC4)CC3)c3ccccc3n2)cc1 |  |  | Activity [3]: inactive; Activity [4]: inactive
15 | COc1ccc(-c2nc(NCCN3CCOCC3)c3ccc(-c4cn[nH]c4)cc3n2)cc1 | Active | Active | 
16 | COc1ccc(-c2nc(NCCN3CCOCC3)c3cc(-c4ccc(N5CCOCC5)c(C)c4)ccc3n2)cc1 | Active | inactive | 
17 | COc1ccc(-c2nc(NCCN3CCOCC3)c3ccc(C(F)(F)F)cc3n2)cc1 | inactive | Active | 
18 | COc1ccc(-c2nc(NCCN3CCN(C)CC3)c3ccccc3n2)cc1 | Active | Active | 
19 | COc1ccc(-c2nc(NCCN3CCOCC3)c3cc(OC)ccc3n2)cc1 | Active | Active | Ratio (Reticulocyte [5]): 0.98; Ratio (Reticulocyte [6]): 1.13; Kd [7]: 60 µM; Ratio (Reticulocyte [8]): 0.82; Ratio (Reticulocyte [9]): 0.98; viability at 48 h, 50 µM [10]: 95.6%
20 | COc1ccc(-c2nc(N3CC(N4CCOCC4)C3)c3ccccc3n2)cc1 | Active | inactive | 
21 | O=[N+]([O-])c1ccc(-c2nc(NCCN3CCOCC3)c3ccccc3n2)cc1 | inactive | inactive | 
22 | COc1ccc(-c2nc(NCCN3CCOCC3)c3cccc(OC)c3n2)cc1 | Active | inactive | 
23 | CCNCC1CCN(c2c(F)cc3c(=O)c(C(=O)O)cn(CC)c3c2F)C1 (stereo not drawn) [MERAFLOXACIN] |  | Active | ΔTm [11]: -3.7 °C; inhibition (Reticulocyte [12]): 30%; Ratio (Reticulocyte [5]): 0.21; Activity (Reticulocyte [13]): 41%; Ratio (Reticulocyte [6]): 0.59; Activity (MCF7 [14]): Non-Toxic; Ratio (Reticulocyte [8]): 0.7; Ratio (Reticulocyte [9]): 0.9; Activity (Reticulocyte [15]): 79%
24 | CCOC(=O)c1ccccc1NC(=O)N1CCCN(Cc2csc(C)n2)CC1 |  | Active | ΔTm [11]: 2.2 °C; Ratio (Reticulocyte [5]): 1.02; Ratio (Reticulocyte [6]): 1.13; Ratio (Reticulocyte [8]): 0.96; Ratio (Reticulocyte [9]): 1.01
25 | COc1ccc(-c2nc(NCCN3CCOCC3)c3cc(-c4ccc(S(N)(=O)=O)cc4)ccc3n2)cc1 | Active | inactive | 
26 | COc1ccc(-c2nc(NCCN3CCOCC3)c3ccccc3n2)cc1 | Active | Active | Activity [16]: Active; Ratio (Reticulocyte [5]): 0.99; Kd [17]: 139 µM; Ratio (Reticulocyte [6]): 1.21; ΔTm [18]: -2.5 °C; ΔTm [19]: -4.5 °C; Kd [7]: 147 µM; inhibition (MCF7 [20]): inactive; Activity [4]: Active; Ratio (Reticulocyte [8]): 0.77; Ratio (Reticulocyte [9]): 1.35; viability at 48 h, 50 µM [10]: 91.6%
27 | CCOC(=O)c1cccc(Nc2nc(-c3cccnc3)nc3ccccc23)c1 |  |  | Activity [3]: inactive; Activity [4]: inactive
28 | COc1ccc(F)cc1COc1ccc(-c2nc(NCCN3CCOCC3)c3ccccc3n2)cc1 | inactive | inactive | 
29 | COc1ccc(-c2nc(NCCN3CCOCC3)c3c(OC)cccc3n2)cc1 | Active | inactive | 
